Measured values published in ChEMBL document CHEMBL5236607, “Membrane-Active Cyclic Amphiphilic Peptides: Broad-Spectrum Antibacterial Activity Alone and in Combination with Antibiotics” (J Med Chem, 2022).
Peptide text beside a SMILES is read from it.

Legend:
[1] = Therapeutic index, ratio of HC50 for human RBC to MIC for methicillin resistant Staphylococcus aureus ATCC BAA-1556
In short: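 Human RBCs washed in PBS pH 7.4 and mixed 1:1 with two-fold peptide dilutions (4% v/v suspension), 2 h at 37 °C. Hemoglobin in supernatant read at 567 nm against PBS (0%) and 1% Triton X-100 (100%). HC50 is the concentration giving 50% hemolysis. Index is HC50 divided by MIC against MRSA.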

Staphylococcus aureus [2] = assay: Synergistic antibacterial activity against methicillin resistant Staphylococcus aureus ATCC BAA-1556 incubated for 24 hrs in presence of clindamycin by checkerboard assay; format: functional
In short: (§1)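 Checkerboard assay. Inoculum from an LB overnight culture at 0.5 McFarland, diluted 1/150 in MH media. […] Incubated 37 °C for 24 h. FICI = MIC combination/MIC alone summed over both agents. Triplicate.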

Escherichia coli [3] = assay: Synergistic antibacterial activity against Escherichia coli ATCC 25922 incubated for 24 hrs in presence of polymyxin B by checkerboard assay; format: functional
In short: (§2)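 Checkerboard assay in MH broth. Inoculum from an LB overnight culture set to 0.5 McFarland and diluted 1/150. […] Each agent was also titrated alone. Incubation 24 h at 37 °C. FIC = combination MIC/individual MIC; FICI = sum of the FICs. Triplicate.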

Staphylococcus aureus [4] = assay: Synergistic antibacterial activity against methicillin resistant Staphylococcus aureus ATCC BAA-1556 incubated for 24 hrs in presence of vancomycin by checkerboard assay; format: functional; in short: as §1
Pseudomonas aeruginosa [5] = assay: Synergistic antibacterial activity against Pseudomonas aeruginosa ATCC […] assessed as fractional inhibitory concentration incubated for 24 hrs in presence of tetracycline by checkerboard assay; format: functional
Staphylococcus aureus [6] = assay: Synergistic antibacterial activity against methicillin resistant Staphylococcus aureus ATCC BAA-1556 assessed as fractional inhibitory concentration index incubated for 24 hrs in presence of tetracycline by checkerboard assay; format: functional; in short: as §1
Pseudomonas aeruginosa [7] = assay: Synergistic antibacterial activity against Pseudomonas aeruginosa ATCC […] assessed as fractional inhibitory concentration index incubated for 24 hrs in presence of tetracycline by checkerboard assay; format: functional
Klebsiella pneumoniae [8] = assay: Synergistic antibacterial activity against Klebsiella pneumoniae ATCC BAA-1705 assessed as fractional inhibitory concentration index incubated for 24 hrs in presence of tetracycline by checkerboard assay; format: functional; in short: as §2
Pseudomonas aeruginosa [9] = assay: Synergistic antibacterial activity against Pseudomonas aeruginosa ATCC […] assessed as fractional inhibitory concentration index incubated for 24 hrs in presence of clindamycin by checkerboard assay; format: functional; in short: as §1
Escherichia coli [10] = assay: Synergistic antibacterial activity against Escherichia coli ATCC 25922 assessed as fractional inhibitory concentration index incubated for 24 hrs in presence of clindamycin by checkerboard assay; format: functional; in short: as §2
Pseudomonas aeruginosa [11] = assay: Synergistic antibacterial activity against Pseudomonas aeruginosa ATCC […] fractional inhibitory concentration index incubated for 24 hrs in presence of kanamycin by checkerboard assay; format: functional
Escherichia coli [12] = assay: Synergistic antibacterial activity against Escherichia coli ATCC 25922 fractional inhibitory concentration index incubated for 24 hrs in presence of kanamycin by checkerboard assay; format: functional; in short: as §2
Klebsiella pneumoniae [13] = assay: Synergistic antibacterial activity against Klebsiella pneumoniae ATCC BAA-1705 fractional inhibitory concentration index incubated for 24 hrs in presence of kanamycin by checkerboard assay; format: functional; in short: as §2
Pseudomonas aeruginosa [14] = assay: Synergistic antibacterial activity against Pseudomonas aeruginosa ATCC […] fractional inhibitory concentration index incubated for 24 hrs in presence of levofloxacin by checkerboard assay; format: functional
Escherichia coli [15] = assay: Synergistic antibacterial activity against Escherichia coli ATCC 25922 fractional inhibitory concentration index incubated for 24 hrs in presence of polymyxin B by checkerboard assay; format: functional; in short: as §2
Pseudomonas aeruginosa [16] = assay: Synergistic antibacterial activity against Pseudomonas aeruginosa ATCC […] fractional inhibitory concentration index incubated for 24 hrs in presence of metronidazole by checkerboard assay; format: functional
Klebsiella pneumoniae [17] = assay: Synergistic antibacterial activity against Klebsiella pneumoniae ATCC BAA-1705 fractional inhibitory concentration index incubated for 24 hrs in presence of metronidazole by checkerboard assay; format: functional
Pseudomonas aeruginosa [18] = assay: Synergistic antibacterial activity against Pseudomonas aeruginosa ATCC […] fractional inhibitory concentration index incubated for 24 hrs in presence of vancomycin by checkerboard assay; format: functional
Escherichia coli [19] = assay: Synergistic antibacterial activity against Escherichia coli ATCC 25922 fractional inhibitory concentration index incubated for 24 hrs in presence of vancomycin by checkerboard assay; format: functional; in short: as §1
Klebsiella pneumoniae [20] = assay: Synergistic antibacterial activity against Klebsiella pneumoniae ATCC BAA-1705 fractional inhibitory concentration index incubated for 24 hrs in presence of vancomycin by checkerboard assay; format: functional; in short: as §1
Pseudomonas aeruginosa [21] = assay: Synergistic antibacterial activity against Pseudomonas aeruginosa ATCC […] fractional inhibitory concentration index incubated for 24 hrs in presence of daptomycin by checkerboard assay; format: functional
Escherichia coli [22] = assay: Synergistic antibacterial activity against Escherichia coli ATCC 25922 assessed as fractional inhibitory concentration incubated for 24 hrs in presence of tetracycline by checkerboard assay; format: functional; in short: as §2
Pseudomonas aeruginosa [23] = assay: Synergistic antibacterial activity against Pseudomonas aeruginosa ATCC […] assessed as fractional inhibitory concentration incubated for 24 hrs in presence of clindamycin by checkerboard assay; format: functional
Escherichia coli [24] = assay: Synergistic antibacterial activity against Escherichia coli ATCC 25922 assessed as fractional inhibitory concentration incubated for 24 hrs in presence of clindamycin by checkerboard assay; format: functional; in short: as §2
Pseudomonas aeruginosa [25] = assay: Synergistic antibacterial activity against Pseudomonas aeruginosa ATCC […] fractional inhibitory concentration incubated for 24 hrs in presence of levofloxacin by checkerboard assay; format: functional
Pseudomonas aeruginosa [26] = assay: Synergistic antibacterial activity against Pseudomonas aeruginosa ATCC […] fractional inhibitory concentration incubated for 24 hrs in presence of Ciprofloxacin by checkerboard assay; format: functional
Staphylococcus aureus [27] = assay: Synergistic antibacterial activity against methicillin resistant Staphylococcus aureus ATCC BAA-1556 fractional inhibitory concentration incubated for 24 hrs in presence of polymyxin B by checkerboard assay; format: functional; in short: as §1
Klebsiella pneumoniae [28] = assay: Synergistic antibacterial activity against Klebsiella pneumoniae ATCC BAA-1705 fractional inhibitory concentration incubated for 24 hrs in presence of polymyxin B by checkerboard assay; format: functional; in short: as §2
Staphylococcus aureus [29] = assay: Synergistic antibacterial activity against methicillin resistant Staphylococcus aureus ATCC BAA-1556 fractional inhibitory concentration incubated for 24 hrs in presence of metronidazole by checkerboard assay; format: functional; in short: as §1
Klebsiella pneumoniae [30] = assay: Synergistic antibacterial activity against Klebsiella pneumoniae ATCC BAA-1705 fractional inhibitory concentration incubated for 24 hrs in presence of metronidazole by checkerboard assay; format: functional; in short: as §1
Pseudomonas aeruginosa [31] = assay: Synergistic antibacterial activity against Pseudomonas aeruginosa ATCC […] fractional inhibitory concentration incubated for 24 hrs in presence of vancomycin by checkerboard assay; format: functional
Klebsiella pneumoniae [32] = assay: Synergistic antibacterial activity against Klebsiella pneumoniae ATCC BAA-1705 fractional inhibitory concentration incubated for 24 hrs in presence of vancomycin by checkerboard assay; format: functional; in short: as §2
Pseudomonas aeruginosa [33] = assay: Synergistic antibacterial activity against Pseudomonas aeruginosa ATCC […] fractional inhibitory concentration incubated for 24 hrs in presence of daptomycin by checkerboard assay; format: functional
Klebsiella pneumoniae [34] = assay: Antibacterial activity against Klebsiella pneumoniae ATCC 700603 after 24 hrs by microbroth dilution method; format: functional
Pseudomonas aeruginosa [35] = assay: Synergistic antibacterial activity against Pseudomonas aeruginosa ATCC […] incubated for 24 hrs in presence of polymyxin B by checkerboard assay; format: functional; in short: as §1
[36] = Therapeutic index, ratio of cytotoxicity against human HEKa to MIC for methicillin resistant Staphylococcus aureus

N=C(N)NCCC[C@@H]1NC(=O)[C@H](CCCNC(=N)N)NC(=O)[C@H](CCCNC(=N)N)NC(=O)[C@H](CCCNC(=N)N)NC(=O)[C@H](Cc2c[nH]c3ccccc23)NC(=O)[C@H](Cc2c[nH]c3ccccc23)NC(=O)[C@H](Cc2c[nH]c3ccccc23)NC(=O)[C@H](Cc2c[nH]c3ccccc23)NC(=O)[C@H](CCCNC(=N)N)NC(=O)[C@H](CCCNC(=N)N)NC1=O (cyclo(RRRRRRWWWW))
TI [1]: 33.1
MIC (Staphylococcus aureus [2]): 0.031 µg/mL
MIC (Escherichia coli [3]): 0.125 µg/mL
MIC (Staphylococcus aureus [4]): 0.25 µg/mL
FIC (Pseudomonas aeruginosa [5]): 0.25
fractional inhibitory concentration index (FICI) (Staphylococcus aureus [6]): 0.5
fractional inhibitory concentration index (FICI) (Pseudomonas aeruginosa [7]): 0.5
fractional inhibitory concentration index (FICI) (Klebsiella pneumoniae [8]): 0.375
fractional inhibitory concentration index (FICI) (Pseudomonas aeruginosa [9]): 0.516
fractional inhibitory concentration index (FICI) (Escherichia coli [10]): 0.313
fractional inhibitory concentration index (FICI) (Pseudomonas aeruginosa [11]): 0.266
fractional inhibitory concentration index (FICI) (Escherichia coli [12]): 0.375
fractional inhibitory concentration index (FICI) (Klebsiella pneumoniae [13]): 0.5
fractional inhibitory concentration index (FICI) (Pseudomonas aeruginosa [14]): 0.375
fractional inhibitory concentration index (FICI) (Escherichia coli [15]): 0.313
fractional inhibitory concentration index (FICI) (Pseudomonas aeruginosa [16]): 0.375
fractional inhibitory concentration index (FICI) (Klebsiella pneumoniae [17]): 0.313
fractional inhibitory concentration index (FICI) (Pseudomonas aeruginosa [18]): 0.531
fractional inhibitory concentration index (FICI) (Escherichia coli [19]): 0.563
fractional inhibitory concentration index (FICI) (Klebsiella pneumoniae [20]): 0.313
fractional inhibitory concentration index (FICI) (Pseudomonas aeruginosa [21]): 0.516
FIC (Escherichia coli [22]): 0.063
FIC (Pseudomonas aeruginosa [23]): 0.016
FIC (Escherichia coli [24]): 0.063
FIC (Pseudomonas aeruginosa [25]): 0.125
FIC (Pseudomonas aeruginosa [26]): 0.25
FIC (Staphylococcus aureus [27]): 0.063
FIC (Klebsiella pneumoniae [28]): 0.031
FIC (Staphylococcus aureus [29]): 0.063
FIC (Klebsiella pneumoniae [30]): 0.063
FIC (Pseudomonas aeruginosa [31]): 0.0313
FIC (Klebsiella pneumoniae [32]): 0.0625
FIC (Pseudomonas aeruginosa [33]): 0.0156

N=C(N)NCCC[C@@H]1NC(=O)[C@H](CCCNC(=N)N)NC(=O)[C@H](CCCNC(=N)N)NC(=O)[C@H](Cc2c[nH]c3ccccc23)NC(=O)[C@H](Cc2c[nH]c3ccccc23)NC(=O)[C@H](Cc2c[nH]c3ccccc23)NC(=O)[C@H](Cc2c[nH]c3ccccc23)NC(=O)[C@H](CCCNC(=N)N)NC(=O)[C@H](CCCNC(=N)N)NC1=O
TI [1]: 85
MIC (Klebsiella pneumoniae [34]): > 64 µg/mL
MIC (Staphylococcus aureus [2]): 0.0312 µg/mL
MIC (Pseudomonas aeruginosa [35]): 0.125 µg/mL
MIC (Escherichia coli [3]): 0.25 µg/mL
MIC (Staphylococcus aureus [4]): 0.5 µg/mL
FIC (Pseudomonas aeruginosa [5]): 0.125
fractional inhibitory concentration index (FICI) (Staphylococcus aureus [6]): 0.5
fractional inhibitory concentration index (FICI) (Pseudomonas aeruginosa [7]): 0.375
fractional inhibitory concentration index (FICI) (Klebsiella pneumoniae [8]): 0.375
fractional inhibitory concentration index (FICI) (Pseudomonas aeruginosa [9]): 0.266
fractional inhibitory concentration index (FICI) (Escherichia coli [10]): 0.313
fractional inhibitory concentration index (FICI) (Pseudomonas aeruginosa [11]): 0.281
fractional inhibitory concentration index (FICI) (Escherichia coli [12]): 0.5
fractional inhibitory concentration index (FICI) (Klebsiella pneumoniae [13]): 0.375
fractional inhibitory concentration index (FICI) (Pseudomonas aeruginosa [14]): 0.375
fractional inhibitory concentration index (FICI) (Escherichia coli [15]): 0.375
fractional inhibitory concentration index (FICI) (Pseudomonas aeruginosa [16]): 0.5
fractional inhibitory concentration index (FICI) (Klebsiella pneumoniae [17]): 0.281
fractional inhibitory concentration index (FICI) (Pseudomonas aeruginosa [18]): 0.313
fractional inhibitory concentration index (FICI) (Escherichia coli [19]): 0.531
fractional inhibitory concentration index (FICI) (Klebsiella pneumoniae [20]): 0.563
fractional inhibitory concentration index (FICI) (Pseudomonas aeruginosa [21]): 0.313
FIC (Escherichia coli [22]): 0.125
FIC (Pseudomonas aeruginosa [23]): 0.016
FIC (Escherichia coli [24]): 0.063
FIC (Pseudomonas aeruginosa [25]): 0.125
FIC (Pseudomonas aeruginosa [26]): 0.25
FIC (Klebsiella pneumoniae [28]): 0.125
FIC (Staphylococcus aureus [29]): 0.063
FIC (Klebsiella pneumoniae [30]): 0.0313
FIC (Pseudomonas aeruginosa [31]): 0.063
FIC (Klebsiella pneumoniae [32]): 0.0625
FIC (Pseudomonas aeruginosa [33]): 0.063
TI [36]: 63
